Measurements published in ChEMBL document CHEMBL3112482, “Nonclassical antifolates, part 5. Benzodiazepine analogs as a new class of DHFR inhibitors: synthesis, antitumor testing and molecular modeling study” (Eur J Med Chem, 2014).

What was measured:
[1] = system: U-251; test: Growth inhibition of human U251 cells at 10 uM after 48 hrs; type: functional; settings: U-251, 48 h, read-out: GI
In short: (§1)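 NCI 60-cell-line disease-oriented human tumor panel, single-dose primary screen at 10 µM. Data given as mean-graph percent growth of treated cells, reported as percent growth inhibition (GI %).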

[2] = system: SNB-75; test: Growth inhibition of human SNB75 cells at 10 uM after 48 hrs; type: functional; settings: SNB-75, 48 h, read-out: GI; in short: as §1
[3] = system: SNB-19; test: Growth inhibition of human SNB19 cells at 10 uM after 48 hrs; type: functional; settings: SNB-19, 48 h, read-out: GI; in short: as §1
[4] = Growth inhibition of human SF539 cells at 10 uM after 48 hrs; type: functional; settings: SF-539, 48 h, read-out: GI; in short: as §1
[5] = system: SF-268; test: Growth inhibition of human SF268 cells at 10 uM after 48 hrs; type: functional; settings: SF-268, 48 h, read-out: GI; in short: as §1
[6] = system: SF-295; test: Growth inhibition of human SF295 cells at 10 uM after 48 hrs; type: functional; settings: SF-295, 48 h, read-out: GI; in short: as §1
[7] = system: SW-620; test: Growth inhibition of human SW620 cells at 10 uM after 48 hrs; type: functional; settings: SW-620, 48 h, read-out: GI; in short: as §1
[8] = system: COLO 205; test: Growth inhibition of human COLO205 cells at 10 uM after 48 hrs; type: functional; settings: COLO 205, 48 h, read-out: GI
In short: (§2)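 Single-dose primary screen in the NCI 60 human tumour cell line panel, run at the NCI facility. The panel covers nine subpanels: leukaemia, non-small cell lung, colon, CNS, melanoma, ovarian, renal, prostate and breast. Read-out was percent growth of treated cells, shown as a mean graph and reported as percent growth inhibition.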

[9] = system: NCI-H522; test: Growth inhibition of human NCI-H522 cells at 10 uM after 48 hrs; type: functional; settings: NCI-H522, 48 h, read-out: GI; in short: as §2
[10] = system: NCI-H322M; test: Growth inhibition of human NCI-H322M cells at 10 uM after 48 hrs; type: functional; settings: read-out: GI; in short: as §2
[11] = system: NCI-H23; test: Growth inhibition of human NCI-H23 cells at 10 uM after 48 hrs; type: functional; settings: NCI-H23, 48 h, read-out: GI; in short: as §2
[12] = system: NCI-H226; test: Growth inhibition of human NCI-H226 cells at 10 uM after 48 hrs; type: functional; settings: NCI-H226, 48 h, read-out: GI; in short: as §2
[13] = system: HOP-62; test: Growth inhibition of human HOP62 cells at 10 uM after 48 hrs; type: functional; settings: HOP-62, 48 h, read-out: GI; in short: as §2
[14] = Growth inhibition of human EKVX cells at 10 uM after 48 hrs; type: functional; settings: read-out: GI; in short: as §2
[15] = system: A549; test: Growth inhibition of human A549 cells at 10 uM after 48 hrs; type: functional; settings: A549, 48 h, read-out: GI; in short: as §2
[16] = system: SR; test: Growth inhibition of human SR cells at 10 uM after 48 hrs; type: functional; settings: read-out: GI; in short: as §1
[17] = system: K562; test: Growth inhibition of human K562 cells at 10 uM after 48 hrs; type: functional; settings: K562, 48 h, read-out: GI; in short: as §2
[18] = system: MOLT-4; test: Growth inhibition of human MOLT4 cells at 10 uM after 48 hrs; type: functional; settings: MOLT-4, 48 h, read-out: GI; in short: as §2
[19] = system: CCRF-CEM; test: Growth inhibition of human CCRF-CEM cells at 10 uM after 48 hrs; type: functional; settings: read-out: GI; in short: as §2
[20] = target: T1, Dihydrofolate reductase (Bos taurus, UniProt P00376); test: Inhibition of bovine liver DHFR measured for every 1 min of 10 mins
T1 sequence (P00376 whole entry): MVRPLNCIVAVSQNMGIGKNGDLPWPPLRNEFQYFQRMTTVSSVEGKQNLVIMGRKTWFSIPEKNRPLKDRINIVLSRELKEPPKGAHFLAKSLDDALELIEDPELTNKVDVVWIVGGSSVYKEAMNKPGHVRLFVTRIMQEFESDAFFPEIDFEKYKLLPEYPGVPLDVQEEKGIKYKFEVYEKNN

[21] = Cytotoxicity against human prostate cancer cells at 10 uM after 48 hrs; type: functional; settings: Cancer cell lines
[22] = Cytotoxicity against human colon cancer cells at 10 uM after 48 hrs; type: functional; settings: Cancer cell lines; in short: as §2
[23] = Cytotoxicity against human leukemia cells at 10 uM after 48 hrs; type: functional; settings: Leukemia cell
[24] = system: T47D; test: Growth inhibition of human T47D cells at 10 uM after 48 hrs; type: functional; settings: read-out: GI; in short: as §1
[25] = Growth inhibition of human Hs 578T cells at 10 uM after 48 hrs; type: functional; settings: read-out: GI; in short: as §2
[26] = system: MCF7; test: Growth inhibition of human MCF7 cells at 10 uM after 48 hrs; type: functional; settings: MCF7, 48 h, read-out: GI; in short: as §2
[27] = system: MDA-MB-231; test: Growth inhibition of human MDA-MB-231 cells at 10 uM after 48 hrs; type: functional; settings: MDA-MB-231, 48 h, read-out: GI; in short: as §2
[28] = system: PC-3; test: Growth inhibition of human PC3 cells at 10 uM after 48 hrs; type: functional; settings: PC-3, 48 h, read-out: GI; in short: as §2
[29] = system: TK-10; test: Growth inhibition of human TK10 cells at 10 uM after 48 hrs; type: functional; settings: TK-10, 48 h, read-out: GI; in short: as §1
[30] = Growth inhibition of human UO31 cells at 10 uM after 48 hrs; type: functional; settings: UO-31, 48 h, read-out: GI; in short: as §1
[31] = system: CAKI-1; test: Growth inhibition of human CAKI-1 cells at 10 uM after 48 hrs; type: functional; settings: CAKI-1, 48 h, read-out: GI; in short: as §2
[32] = Growth inhibition of human RXF393 cells at 10 uM after 48 hrs; type: functional; settings: RXF 393, 48 h, read-out: GI; in short: as §2
[33] = system: SK-OV-3; test: Growth inhibition of human SKOV3 cells at 10 uM after 48 hrs; type: functional; settings: SK-OV-3, 48 h, read-out: GI; in short: as §1
[34] = Growth inhibition of human NCI-ADR-RES cells at 10 uM after 48 hrs; type: functional; settings: read-out: GI; in short: as §2
[35] = Growth inhibition of human OVCAR5 cells at 10 uM after 48 hrs; type: functional; settings: OVCAR-5, 48 h, read-out: GI; in short: as §2
[36] = Growth inhibition of human OVCAR4 cells at 10 uM after 48 hrs; type: functional; settings: OVCAR-4, 48 h, read-out: GI; in short: as §2
[37] = system: IGROV-1; test: Growth inhibition of human IGROV1 cells at 10 uM after 48 hrs; type: functional; settings: IGROV-1, 48 h, read-out: GI; in short: as §2
[38] = system: UACC-62; test: Growth inhibition of human UACC62 cells at 10 uM after 48 hrs; type: functional; settings: UACC-62, 48 h, read-out: GI; in short: as §1
[39] = system: SK-MEL-28; test: Growth inhibition of human SK-MEL-28 cells at 10 uM after 48 hrs; type: functional; settings: SK-MEL-28, 48 h, read-out: GI; in short: as §1
[40] = system: SK-MEL-2; test: Growth inhibition of human SK-MEL-2 cells at 10 uM after 48 hrs; type: functional; settings: SK-MEL-2, 48 h, read-out: GI; in short: as §1

With `Clc1ccc(/C=C2\CCCC3=C(c4ccc(Cl)cc4)Nc4ccccc4N=C32)cc1` as the compound, how does the inhibition of growth at 10 µM [1] read?
Its inhibition of growth at 10 µM is 79.2%.

And the inhibition of growth at 10 µM [2]?
Its inhibition of growth at 10 µM is less than 30%.

What about the inhibition of growth at 10 µM [3] of the same compound?
The inhibition of growth at 10 µM was less than 30%.

What about the inhibition of growth at 10 µM [4] of the same compound?
Its inhibition of growth at 10 µM is less than 30%.

And the inhibition of growth at 10 µM [5]?
Its inhibition of growth at 10 µM is less than 30%.

What about the inhibition of growth at 10 µM [6] of the same compound?
Its inhibition of growth at 10 µM is less than 30%.

What about the inhibition of growth at 10 µM [7] of the same compound?
The inhibition of growth at 10 µM was 58.6%.

What about the inhibition of growth at 10 µM [8] of the same compound?
Its inhibition of growth at 10 µM is 31.9%.

And the inhibition of growth at 10 µM [9]?
The inhibition of growth at 10 µM was 80.1%.

And the inhibition of growth at 10 µM [10]?
The inhibition of growth at 10 µM was less than 30%.

And the inhibition of growth at 10 µM [11]?
Its inhibition of growth at 10 µM is less than 30%.

What about the inhibition of growth at 10 µM [12] of the same compound?
Its inhibition of growth at 10 µM is less than 30%.

What about the inhibition of growth at 10 µM [13] of the same compound?
Its inhibition of growth at 10 µM is less than 30%.

What about the inhibition of growth at 10 µM [14] of the same compound?
The inhibition of growth at 10 µM was less than 30%.

What about the inhibition of growth at 10 µM [15] of the same compound?
The inhibition of growth at 10 µM was less than 30%.

And the inhibition of growth at 10 µM [16]?
The inhibition of growth at 10 µM was 78.5%.

What about the inhibition of growth at 10 µM [17] of the same compound?
Its inhibition of growth at 10 µM is 52.8%.

What about the inhibition of growth at 10 µM [18] of the same compound?
Its inhibition of growth at 10 µM is 34.2%.

What about the inhibition of growth at 10 µM [19] of the same compound?
Its inhibition of growth at 10 µM is less than 30%.

What about the IC50 [20] of the same compound?
The IC50 was 0.3 µM.

And the GI50 [21]?
The GI50 was 5.1 µM.

And the LC50 [21]?
The LC50 was greater than 100 µM.

What about the TGI [21] of the same compound?
Its TGI is 61.9 µM.

And the GI50 [22]?
The GI50 was 2.4 µM.

And the TGI [22]?
The TGI was 6.4 µM.

And the CC50 ([22]; read-out: LC50 (the source's name))?
Its CC50 is 38.8 µM.

And the GI50 [23]?
The GI50 was 4.1 µM.

What about the LC50 [23] of the same compound?
The LC50 was greater than 100 µM.

And the TGI [23]?
The TGI was 49.4 µM.

And the inhibition of growth at 10 µM [24]?
The inhibition of growth at 10 µM was less than 30%.

And the inhibition of growth at 10 µM [25]?
Its inhibition of growth at 10 µM is less than 30%.

And the inhibition of growth at 10 µM [26]?
The inhibition of growth at 10 µM was 64.2%.

And the inhibition of growth at 10 µM [27]?
The inhibition of growth at 10 µM was less than 30%.

What about the inhibition of growth at 10 µM [28] of the same compound?
The inhibition of growth at 10 µM was less than 30%.

What about the inhibition of growth at 10 µM [29] of the same compound?
Its inhibition of growth at 10 µM is less than 30%.

What about the inhibition of growth at 10 µM [30] of the same compound?
Its inhibition of growth at 10 µM is less than 30%.

What about the inhibition of growth at 10 µM [31] of the same compound?
Its inhibition of growth at 10 µM is less than 30%.

What about the inhibition of growth at 10 µM [32] of the same compound?
Its inhibition of growth at 10 µM is 34.7%.

And the inhibition of growth at 10 µM [33]?
The inhibition of growth at 10 µM was less than 30%.

What about the inhibition of growth at 10 µM [34] of the same compound?
The inhibition of growth at 10 µM was less than 30%.

What about the inhibition of growth at 10 µM [35] of the same compound?
Its inhibition of growth at 10 µM is less than 30%.

What about the inhibition of growth at 10 µM [36] of the same compound?
Its inhibition of growth at 10 µM is less than 30%.

What about the inhibition of growth at 10 µM [37] of the same compound?
Its inhibition of growth at 10 µM is less than 30%.

What about the inhibition of growth at 10 µM [38] of the same compound?
Its inhibition of growth at 10 µM is less than 30%.

What about the inhibition of growth at 10 µM [39] of the same compound?
The inhibition of growth at 10 µM was less than 30%.

What about the inhibition of growth at 10 µM [40] of the same compound?
The inhibition of growth at 10 µM was less than 30%.
